Test results as given in ChEMBL document CHEMBL3784921, “Mimicking of Arginine by Functionalized N(ω)-Carbamoylated Arginine As a New Broadly Applicable Approach to Labeled Bioactive Peptides: High Affinity Angiotensin, Neuropeptide Y, Neuropeptide FF, and Neurotensin Receptor Ligands As Examples” (J Med Chem, 2016).
One block for each compound: values may come before it. *1 amine or outer side, *2 acyl side, *3 side chain or, on linkers, in order; H or OH if unused. Where a SMILES comes first, the peptide text is derived from it. Bridges are numbered along the chain shown (N, C = ends). Roman numbers before positions name the chains, in order. [ ]: non-standard residue; d: D form. X3 = NCCOCCOCCNC(=O)/N=C(\N)NCCC[C@H](N[*:1])C(=O)[*:2]; X2 = NCCCCNC(=O)/N=C(\N)NCCC[C@H](N[*:1])C(=O)[*:2]; Suberoyl = O=C(CCCCCCC(=O)[*:2])[*:1]

Key:
[1] = Chemical stability of compound at 200 uM at pH 7 at 21 degC after 24 to 48 hrs by reversed-phase HPLC analysis; format: physicochemical; details: buffer, pH 7, 200 µM
How it was run: (§1)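 Peptide incubated in phosphate buffer (PBS), pH 7.0, 21 °C, for 24 or 48 h. Remaining intact peptide assessed by reversed-phase HPLC chromatograms.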

[2] = biological target: T1, Neurotensin receptor type 1 (Homo sapiens, UniProt P30989); test: Agonist activity at NTSR1 in human HT-29 cells assessed as induction of intracellular Ca2+ mobilization by fura-2 dye-based spectrofluorimetric analysis; format: functional, cell-based
[3] = biological target: T1, Neurotensin receptor type 1; test: Displacement of [3H]-{Nomega-[N-(4-propanoylaminobutyl)aminocarbonyl]}Arg-Arg-ProTyr-Ile-Leu-OH Tris(hydrotrifluoroacetate) from NTSR1 in human HT-29 cells after 2 hrs by liquid scintillation counting; format: cell-based
[4] = biological target: T1, Neurotensin receptor type 1; test: Displacement of [3H]-{Nomega-[N-(4-propanoylaminobutyl)aminocarbonyl]}Arg-Arg-ProTyr-Ile-Leu-OH Tris(hydrotrifluoroacetate) from human NTSR1 transfected in CHO cells co-expressing Galpha16-mtAEQ after 2 hrs by liquid scintillation counting; format: cell-based
[5] = biological target: Neurotensin receptor type 2 (Homo sapiens, UniProt O95665); test: Displacement of [3H]NT(8 to 13 residues) from human NTSR2 expressed in HEK293 cell membranes
[6] = biological target: T2, Type-1 angiotensin II receptor (Homo sapiens, UniProt P30556); test: Agonist activity at human AT1 receptor transfected in CHO cells co-expressing Galpha16-mtAEQ assessed as induction of intracellular Ca2+ mobilization by bioluminescence assay; format: functional, cell-based
T2 sequence (P30556 whole entry): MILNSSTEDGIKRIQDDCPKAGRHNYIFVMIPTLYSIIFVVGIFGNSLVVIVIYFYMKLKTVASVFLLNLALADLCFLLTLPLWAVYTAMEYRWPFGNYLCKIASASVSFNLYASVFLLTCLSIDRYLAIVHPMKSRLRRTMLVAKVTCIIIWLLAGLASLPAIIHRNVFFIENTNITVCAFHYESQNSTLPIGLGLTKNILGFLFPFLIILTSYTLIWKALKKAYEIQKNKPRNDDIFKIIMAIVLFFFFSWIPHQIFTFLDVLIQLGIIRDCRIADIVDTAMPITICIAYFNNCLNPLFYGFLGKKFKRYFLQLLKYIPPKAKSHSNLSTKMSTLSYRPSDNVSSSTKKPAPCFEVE

[7] = biological target: T2, Type-1 angiotensin II receptor; test: Displacement of [3H]-Asp-{Nomega-[N-(4-propanoylaminobutyl)aminocarbonyl]}Arg-ValTyr-Ile-His-Pro-Phe-OH Tris(hydrotrifluoroacetate) from human AT1 receptor transfected in CHO cells co-expressing Galpha16-mtAEQ after 2 hrs by liquid scintillation counting; format: cell-based
[8] = Chemical stability of compound at 120 uM at pH 7 at 21 degC after 24 to 48 hrs by reversed-phase HPLC analysis; format: physicochemical; details: buffer, pH 7, 120 µM; how it was run: as §1
[9] = Drug degradation in human HT-29 cells at 50 uM after 2 hrs by reversed-phase HPLC analysis; format: ADME, cell-based; details: read-out: Drug degradation
How it was run: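 Stability tested under binding-assay conditions for up to 6 h: AT1 ligands with CHO-hAT1 cells and NTSR1 ligands with HT-29 cells. Samples analysed by reversed-phase HPLC chromatography.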

[10] = Chemical stability of compound at 150 uM at pH 7 at 21 degC after 24 to 48 hrs by reversed-phase HPLC analysis; format: physicochemical; details: buffer, pH 7, 150 µM
How it was run: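 Peptide incubated in phosphate buffer (PBS), pH 7.0, 21 °C, for 24 or 48 h. Remaining intact peptide assessed from reversed-phase HPLC chromatograms.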

[11] = biological target: Neuropeptide Y receptor type 4 (Homo sapiens, UniProt P50391); test: Displacement of S0586[K4]hpp from human NPY4 receptor expressed in CHO cells co-expressing Gqi5-mtAEQ by flow cytometric analysis; format: cell-based
Chain of Neuropeptide Y receptor type 4 (P50391 whole entry): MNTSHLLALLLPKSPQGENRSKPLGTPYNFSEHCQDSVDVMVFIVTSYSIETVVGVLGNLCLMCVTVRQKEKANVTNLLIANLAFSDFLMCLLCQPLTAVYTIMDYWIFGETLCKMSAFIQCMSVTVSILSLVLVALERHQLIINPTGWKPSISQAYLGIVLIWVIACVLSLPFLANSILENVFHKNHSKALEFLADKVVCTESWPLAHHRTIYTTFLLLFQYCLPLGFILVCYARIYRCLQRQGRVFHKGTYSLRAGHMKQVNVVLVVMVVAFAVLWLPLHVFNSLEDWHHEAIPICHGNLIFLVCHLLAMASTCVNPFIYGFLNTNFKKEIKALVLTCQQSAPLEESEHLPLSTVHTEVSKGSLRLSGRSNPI

T1 sequence (P30989 whole entry): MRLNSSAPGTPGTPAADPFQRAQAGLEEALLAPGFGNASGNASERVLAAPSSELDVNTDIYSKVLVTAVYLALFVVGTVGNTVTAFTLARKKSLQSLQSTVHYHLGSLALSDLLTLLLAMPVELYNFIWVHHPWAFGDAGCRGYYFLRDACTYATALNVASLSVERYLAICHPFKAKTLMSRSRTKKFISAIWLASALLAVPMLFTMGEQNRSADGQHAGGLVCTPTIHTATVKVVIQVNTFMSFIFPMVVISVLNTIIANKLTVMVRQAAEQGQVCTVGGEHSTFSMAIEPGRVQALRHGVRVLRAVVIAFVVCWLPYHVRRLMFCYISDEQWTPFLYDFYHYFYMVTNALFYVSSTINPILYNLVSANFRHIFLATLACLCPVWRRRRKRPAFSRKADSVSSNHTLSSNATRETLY
Chain of Neurotensin receptor type 2 (O95665 whole entry, the tested form may be a part): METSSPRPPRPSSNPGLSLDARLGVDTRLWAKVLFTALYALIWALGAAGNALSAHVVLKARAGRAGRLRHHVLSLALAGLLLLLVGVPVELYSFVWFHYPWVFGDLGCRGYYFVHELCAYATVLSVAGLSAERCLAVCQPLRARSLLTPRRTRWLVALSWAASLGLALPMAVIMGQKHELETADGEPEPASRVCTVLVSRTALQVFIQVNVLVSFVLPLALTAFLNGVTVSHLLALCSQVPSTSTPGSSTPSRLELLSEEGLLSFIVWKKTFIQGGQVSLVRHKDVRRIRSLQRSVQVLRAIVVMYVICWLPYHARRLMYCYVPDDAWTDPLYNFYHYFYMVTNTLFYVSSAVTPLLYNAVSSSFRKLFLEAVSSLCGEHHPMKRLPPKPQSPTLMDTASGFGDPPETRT

Structure (SMILES): CC[C@H](C)[C@H](NC(=O)[C@H](Cc1ccc(O)cc1)NC(=O)[C@@H]1CCCN1C(=O)[C@H](CCCNC(=N)N)NC(=O)[C@@H](N)CCCN/C(N)=N/C(=O)NCCCCN)C(=O)N[C@@H](CC(C)C)C(=O)O.O=C(O)C(F)(F)F.O=C(O)C(F)(F)F.O=C(O)C(F)(F)F.O=C(O)C(F)(F)F (H-[X2]RPYIL-OH)
Stability [1]: Stable
EC50 ([2]; read-out: EC50): 1.7 nM
EC50 ([2]; read-out: pEC50 (converted)): 1.55 nM
IC50 [3]: 1.35 nM
Ki [3]: 0.47 nM
Ki [4]: 0.69 nM
Ki [5]: 0.74 nM

Structure (SMILES): CC[C@H](C)[C@H](NC(=O)[C@H](Cc1ccc(O)cc1)NC(=O)[C@@H](NC(=O)[C@H](CCCN/C(N)=N/C(=O)NCCOCCOCCN)NC(=O)[C@@H](N)CC(=O)O)C(C)C)C(=O)N[C@@H](Cc1cnc[nH]1)C(=O)N1CCC[C@H]1C(=O)N[C@@H](Cc1ccccc1)C(=O)O.O=C(O)C(F)(F)F.O=C(O)C(F)(F)F.O=C(O)C(F)(F)F.O=C(O)C(F)(F)F (H-D[X3]VYIHPF-OH)
Stability [1]: Stable
EC50 [6]: 2.1 nM
Ki [7]: 2.8 nM

Structure (SMILES): CC[C@H](C)[C@H](NC(=O)[C@H](Cc1ccc(O)cc1)NC(=O)[C@@H](NC(=O)[C@H](CCCN/C(N)=N/C(=O)NCCCCNC(=O)CCCCCN1\C(=C/C=C/C=C/C2=[N+](C)c3ccccc3C2(C)C)C(C)(C)c2ccccc21)NC(=O)[C@@H](N)CC(=O)O)C(C)C)C(=O)N[C@@H](Cc1cnc[nH]1)C(=O)N1CCC[C@H]1C(=O)N[C@@H](Cc1ccccc1)C(=O)O.O=C(O)C(F)(F)F.O=C(O)C(F)(F)F.O=C(O)C(F)(F)F.O=C(O)C(F)(F)F.[Br-]
Stability [8]: Stable

metabolised at 2 h, 50 µM [9]: < 5.5%
Structure (SMILES): CCC(=O)NCCOCCOCCNC(=O)/N=C(\N)NCCC[C@H](N)C(=O)N[C@@H](CCCNC(=N)N)C(=O)N1CCC[C@H]1C(=O)N[C@@H](Cc1ccc(O)cc1)C(=O)N[C@H](C(=O)N[C@@H](CC(C)C)C(=O)O)[C@@H](C)CC

Structure (SMILES): CC[C@H](C)[C@H](NC(=O)[C@H](Cc1ccc(O)cc1)NC(=O)[C@@H]1CCCN1C(=O)[C@H](CCCNC(=N)N)NC(=O)[C@@H](N)CCCN/C(N)=N/C(=O)NCCCCNC(=O)CCCCCN1\C(=C/C=C/C=C/C2=[N+](C)c3ccccc3C2(C)C)C(C)(C)c2ccccc21)C(=O)N[C@@H](CC(C)C)C(=O)O.O=C(O)C(F)(F)F.O=C(O)C(F)(F)F.O=C(O)C(F)(F)F.O=C(O)C(F)(F)F.[Br-]
Stability [10]: Stable

Ki [3]: 0.26 nM
Structure (SMILES): CC[C@H](C)[C@H](NC(=O)[C@H](Cc1ccc(O)cc1)NC(=O)[C@@H]1CCCN1C(=O)[C@H](CCCNC(=N)N)NC(=O)[C@@H](N)CCCN/C(N)=N/C(=O)NCCOCCOCCN)C(=O)N[C@@H](CC(C)C)C(=O)O (H-[X3]RPYIL-OH)

Structure (SMILES): CC[C@H](C)[C@H](NC(=O)[C@H](Cc1ccc(O)cc1)NC(=O)[C@@H](NC(=O)[C@H](CCCN/C(N)=N/C(=O)NCCCCNC(=O)CCCCC[n+]1cc(S(=O)(=O)[O-])ccc1/C=C/c1cc2ccc(N(CC)CC)cc2oc1=O)NC(=O)[C@@H](N)CC(=O)O)C(C)C)C(=O)N[C@@H](Cc1cnc[nH]1)C(=O)N1CCC[C@H]1C(=O)N[C@@H](Cc1ccccc1)C(=O)O.O=C(O)C(F)(F)F.O=C(O)C(F)(F)F.O=C(O)C(F)(F)F
Stability [8]: Stable

Structure (SMILES): CC[C@H](C)[C@H](NC(=O)[C@H](Cc1ccc(O)cc1)NC(=O)[C@@H]1CCCN1C(=O)[C@H](CCCNC(=N)N)NC(=O)[C@@H](N)CCCN/C(N)=N/C(=O)NCCCCNC(=O)CCCCC[n+]1cc(S(=O)(=O)[O-])ccc1/C=C/c1cc2ccc(N(CC)CC)cc2oc1=O)C(=O)N[C@@H](CC(C)C)C(=O)O.O=C(O)C(F)(F)F.O=C(O)C(F)(F)F.O=C(O)C(F)(F)F
Stability [10]: Stable

Ki [11]: 7.4 nM
Structure (SMILES): CC(C)C[C@H](NC(=O)[C@H](CCCNC(=N)N)NC(=O)[C@H](Cc1ccc(O)cc1)NC(=O)CCCCCCC(=O)N[C@@H](Cc1ccc(O)cc1)C(=O)N[C@@H](CCCNC(=N)N)C(=O)N[C@@H](CC(C)C)C(=O)N[C@@H](CCCNC(=N)N)C(=O)N[C@@H](Cc1ccc(O)cc1)C(N)=O)C(=O)N[C@@H](CCCNC(=N)N)C(=O)N[C@@H](Cc1ccc(O)cc1)C(N)=O (I: YRLRY-NH2 / II: YRLRY-NH2; linker I:N-II:N via Suberoyl)
